In ChEMBL document CHEMBL2346664, “Synthesis, characterization and in vitro anticancer evaluation of novel 1,2,4-triazolin-3-one derivatives” (2013):
Active and inactive are the calls of the source. The rule behind the calls is not given here.

Key:
U-251 = experiment: Growth inhibition of human U251 cells assessed as cell growth at 10 '-5 M after 48 hrs by sulforhodamine B assay; assay type: functional; conditions: U-251, 48 h, read-out: Activity
HCT-116 [1] = experiment: Growth inhibition of human HCT116 cells assessed as cell growth at 10 '-5 M after 48 hrs by sulforhodamine B assay; assay type: functional; conditions: HCT-116, 48 h, read-out: Activity
NCI-H23 = experiment: Growth inhibition of human NCI-H23 cells assessed as cell growth at 10 '-5 M after 48 hrs by sulforhodamine B assay; assay type: functional; conditions: NCI-H23, 48 h, read-out: Activity
[2] = Growth inhibition of human EKVX cells assessed as cell growth at 10 '-5 M after 48 hrs by sulforhodamine B assay; assay type: functional; conditions: read-out: Activity
SR = experiment: Growth inhibition of human SR cells assessed as cell growth at 10 '-5 M after 48 hrs by sulforhodamine B assay; assay type: functional; conditions: read-out: Activity
OVCAR-4 = experiment: Growth inhibition of human OVCAR4 cells assessed as cell growth at 10 '-6 M after 48 hrs by sulforhodamine B assay; assay type: functional; conditions: OVCAR-4, 48 h, read-out: Activity
MDA-MB-435 = experiment: Growth inhibition of human MDA-MB-435 cells assessed as growth inhibition at 10 uM after 48 hrs by sulforhodamine B assay; assay type: functional, cell-based
Malme-3M = experiment: Growth inhibition of human MALME-3M cells assessed as growth inhibition at 10 uM after 48 hrs by sulforhodamine B assay; assay type: functional; conditions: read-out: GI
HCT-116 [3] = experiment: Growth inhibition of human HCT116 cells assessed as growth inhibition at 10 uM after 48 hrs by sulforhodamine B assay; assay type: functional; conditions: HCT-116, 48 h, read-out: GI
SNB-19 [4] = experiment: Growth inhibition of human SNB19 cells assessed as cell growth at 10 '-7 M after 48 hrs by sulforhodamine B assay; assay type: functional; conditions: SNB-19, 48 h, read-out: Activity
HT-29 = experiment: Growth inhibition of human HT-29 cells assessed as cell growth at 10 '-7 M after 48 hrs by sulforhodamine B assay; assay type: functional; conditions: HT-29, 48 h, read-out: Activity
ACHN = experiment: Growth inhibition of human ACHN cells assessed as cell growth at 10 '-4 M after 48 hrs by sulforhodamine B assay; assay type: functional; conditions: read-out: Activity
In short: (§1)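 Percent growth at each of the five concentrations of the 48 h continuous-exposure NCI SRB screen. Drug stocks were in DMSO at 400× the top final concentration and diluted in medium with gentamicin. Growth was calculated as [(Ti-Tz)/(C-Tz)]×100 when Ti ≥ Tz, or [(Ti-Tz)/Tz]×100 when Ti < Tz. Tz plates were fixed at drug addition; untreated wells served as control. Absorbance was read at 515 nm.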

K562 = experiment: Growth inhibition of human K562 cells assessed as cell growth at 10 '-8 M after 48 hrs by sulforhodamine B assay; assay type: functional; conditions: K562, 48 h, read-out: Activity
TK-10 = experiment: Growth inhibition of human TK10 cells after 48 hrs by sulforhodamine B assay; assay type: functional; conditions: TK-10, 48 h
COLO 205 [5] = experiment: Growth inhibition of human COLO205 cells assessed as cell growth at 10 '-4 M after 48 hrs by sulforhodamine B assay; assay type: functional; conditions: COLO 205, 48 h, read-out: Activity
In short: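 In the same five-dose SRB screen (48 h, 37 °C, 5% CO2), percentage growth was computed at each concentration from time-zero (Tz), control (C) and treated (Ti) absorbances. The formula was [(Ti−Tz)/(C−Tz)]×100 when Ti ≥ Tz, or [(Ti−Tz)/Tz]×100 when Ti < Tz.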

UO-31 = experiment: Growth inhibition of human UO31 cells assessed as cell growth at 10 '-5 M after 48 hrs by sulforhodamine B assay; assay type: functional; conditions: UO-31, 48 h, read-out: Activity
CAKI-1 = experiment: Growth inhibition of human CAKI-1 cells assessed as cell growth at 10 '-5 M after 48 hrs by sulforhodamine B assay; assay type: functional; conditions: CAKI-1, 48 h, read-out: Activity; in short: as §1
A498 = experiment: Growth inhibition of human A498 cells assessed as cell growth at 10 '-5 M after 48 hrs by sulforhodamine B assay; assay type: functional; conditions: A498, 48 h, read-out: Activity; in short: as §1
OVCAR-3 [6] = experiment: Growth inhibition of human OVCAR3 cells after 48 hrs by sulforhodamine B assay; assay type: functional; conditions: OVCAR-3, 48 h, read-out: LD50 (the source's name)
M14 = experiment: Growth inhibition of human M14 cells after 48 hrs by sulforhodamine B assay; assay type: functional; conditions: M14, 48 h
In short: (§2)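 NCI 60-cell-line five-dose screen. Cells were plated at 5,000–40,000/well by doubling time and grown 24 h at 37 °C, 5% CO2. Time-zero plates were TCA-fixed. Drug from DMSO stock was tested at 0.01, 0.1, 1, 10 and 100 µM final for 48 h continuous exposure. Read-out was SRB at 515 nm. GI50 is the concentration giving 50% reduction in net protein increase versus untreated control.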

COLO 205 [7] = experiment: Growth inhibition of human COLO205 cells after 48 hrs by sulforhodamine B assay; assay type: functional; conditions: COLO 205, 48 h; in short: as §2
RXF 393 = experiment: Growth inhibition of human RXF393 cells assessed as growth inhibition at 10 uM after 48 hrs by sulforhodamine B assay; assay type: functional; conditions: RXF 393, 48 h, read-out: GI
NCI-H522 = experiment: Growth inhibition of human NCI-H522 cells assessed as cell growth at 10 '-7 M after 48 hrs by sulforhodamine B assay; assay type: functional; conditions: NCI-H522, 48 h, read-out: Activity
NCI-H460 = experiment: Growth inhibition of human NCI-H460 cells assessed as cell growth at 10 '-7 M after 48 hrs by sulforhodamine B assay; assay type: functional; conditions: NCI-H460, 48 h, read-out: Activity
T47D = experiment: Growth inhibition of human T47D cells assessed as cell growth at 10 '-8 M after 48 hrs by sulforhodamine B assay; assay type: functional; conditions: read-out: Activity
UACC-62 = experiment: Growth inhibition of human UACC62 cells assessed as cell growth at 10 '-5 M after 48 hrs by sulforhodamine B assay; assay type: functional; conditions: UACC-62, 48 h, read-out: Activity
OVCAR-3 [8] = experiment: Growth inhibition of human OVCAR3 cells assessed as cell growth at 10 '-8 M after 48 hrs by sulforhodamine B assay; assay type: functional; conditions: OVCAR-3, 48 h, read-out: Activity
SK-MEL-5 = experiment: Growth inhibition of human SK-MEL-5 cells assessed as cell growth at 10 '-8 M after 48 hrs by sulforhodamine B assay; assay type: functional; conditions: SK-MEL-5, 48 h, read-out: Activity
SNB-19 [9] = experiment: Growth inhibition of human SNB19 cells assessed as cell growth at 10 '-8 M after 48 hrs by sulforhodamine B assay; assay type: functional; conditions: SNB-19, 48 h, read-out: Activity
SW-620 = experiment: Growth inhibition of human SW620 cells assessed as cell growth at 10 '-8 M after 48 hrs by sulforhodamine B assay; assay type: functional; conditions: SW-620, 48 h, read-out: Activity
[10] = read-out: LD50 (the source's name)

Cc1cc(=O)oc2cc(OCCn3c(C)nn(-c4ccc(Cl)cc4)c3=O)ccc12
growth at 10 µM (U-251): 27%
growth at 10 µM (HCT-116 [1]): 21%
growth at 10 µM (NCI-H23): 32%
growth at 10 µM [2]: 63%
growth at 10 µM (SR): -6%
growth at 1 µM (OVCAR-4): 88%
growth inhibition (GI) (MDA-MB-435): Active
inhibition of growth at 10 µM (Malme-3M): 67.1%
inhibition of growth at 10 µM (HCT-116 [3]): 84.9%
growth at 0.1 µM (SNB-19 [4]): 89%
growth at 0.1 µM (HT-29): 106%
growth at 100 µM (ACHN): 25%
growth at 0.01 µM (K562): 107%
GI50 (TK-10): 1340 nM
TGI (TK-10): 8840 nM
CC50 (TK-10; [10]): > 1000 nM
growth at 100 µM (COLO 205 [5]): -38%
growth at 10 µM (UO-31): 51%
growth at 10 µM (CAKI-1): 54%
growth at 10 µM (A498): 8%
CC50 (OVCAR-3 [6]): > 1000 nM
GI50 (M14): 2360 nM
TGI (M14): > 1000 nM
CC50 (M14; [10]): > 1000 nM
GI50 (COLO 205 [7]): 2390 nM
TGI (COLO 205 [7]): 7340 nM
CC50 (COLO 205 [7]; [10]): > 1000 nM
inhibition of growth at 10 µM (RXF 393): 62.6%
growth at 0.1 µM (NCI-H522): 96%
growth at 0.1 µM (NCI-H460): 99%
growth at 0.01 µM (T47D): 98%
growth at 10 µM (UACC-62): 24%
growth at 0.01 µM (OVCAR-3 [8]): 111%
growth at 0.01 µM (SK-MEL-5): 97%
growth at 0.01 µM (SNB-19 [9]): 92%
growth at 0.01 µM (SW-620): 99%
